Assay results reported in ChEMBL document CHEMBL1126685, “Bronchodilator activity of xanthine derivatives substituted with functional groups at the 1- or 7-position” (J Med Chem, 1993).

Assays:
Cavia porcellus [1] = species on record: Cavia porcellus; test: Effective concentration required in vitro for heart stimulation (right atrium) in guinea pig; format: functional; conditions: Cardiac atrium
Outline: (§1)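 Isolated right atrium of male Hartley guinea pigs, 25 °C Krebs-Henseleit gassed 95% O2–5% CO2, 0.5 g tension; cumulative concentrations; beating rate via cardiometer triggered by isometric contraction. EC15 = concentration raising rate 15% above unstimulated; 3–5 experiments.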

Cavia porcellus [2] = species on record: Cavia porcellus; test: Effective concentration required in vitro for tracheal muscle (from male Hartley guinea pigs) relaxation; format: functional; conditions: Trachea
Outline: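 Tracheal ring chains from male Hartley guinea pigs (300–500 g), 37 °C Krebs-Henseleit pH 7.4, 95% O2–5% CO2, 0.5 g tension, spontaneous tone; cumulative compound addition, isotonic recording.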

Adenosine receptor A1 [3] = target: T1, Adenosine receptor A1 (Cavia porcellus, UniProt P47745); test: Binding affinity against adenosine A1 receptor of cerebral cortex using [3H]CPX as a radioligand; format: tissue-based
T1 sequence (P47745 whole entry): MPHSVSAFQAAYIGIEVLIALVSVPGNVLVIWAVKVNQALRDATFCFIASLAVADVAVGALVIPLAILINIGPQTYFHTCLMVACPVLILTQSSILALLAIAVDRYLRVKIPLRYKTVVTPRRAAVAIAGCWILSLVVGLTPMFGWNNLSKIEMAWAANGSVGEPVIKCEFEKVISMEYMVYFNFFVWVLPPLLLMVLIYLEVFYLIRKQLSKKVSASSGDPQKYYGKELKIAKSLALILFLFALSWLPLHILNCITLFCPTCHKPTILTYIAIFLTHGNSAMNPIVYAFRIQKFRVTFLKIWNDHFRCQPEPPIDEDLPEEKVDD

[4] = target: cyclic AMP phosphodiesterase (guinea pig); test: Inhibition of cyclic AMP-phosphodiesterase ( PDE) in the supernatant of tracheal muscle homogenate
[5] = Bronchoselectivity expressed as ratio of stimulatory activity in the right atrium (EC15) to relaxant activity in the tracheal muscle (EC50); format: functional, Cardiac atrium
[6] = target: Adenosine A2 receptor (guinea pig); test: Binding affinity against adenosine A2 receptor of striatal membrane using [3H]CGS-21680 as a radioligand
Cavia porcellus [7] = test: Positive chronotropic effect, 15% increase in heart rate of male Hartley guinea pigs on intraduodenal administration (mean of 3-5 animals); format: functional
Outline: (§2)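 Urethane-anesthetized (1.5 g/kg ip), ventilated male Hartley guinea pigs; compound suspended in 0.5% carboxymethylcellulose given intraduodenally 5 min before iv acetylcholine 40 μg/kg (jugular, every 15 min, after three stable responses); Konzett–Rossler overflow bronchospasm and carotid-pulse heart rate followed 110 min.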

Cavia porcellus [8] = test: Bronchodilatory effect, 50% inhibition of spasmogen-induced response in male Hartley guinea pigs on intraduodenal administration; format: functional; outline: as §2
Adenosine receptor A1 [9] = target: T1, Adenosine receptor A1; test: Binding affinity against Adenosine A1 receptor of cerebral cortex using [3H]-CPX; format: tissue-based
Cavia porcellus [10] = species on record: Cavia porcellus; test: In vitro guinea pig heart stimulation (right atrium); format: functional; conditions: Cardiac atrium; outline: as §1
[11] = Bronchoselectivity, ratio of positive chronotropic action (ED15) to bronchodilator action (ED50); format: functional

SMILES | EC15 (Cavia porcellus [1]) | EC50 (Cavia porcellus [2]) | Ki (Adenosine receptor A1 [3]) | Ki [4] | Selectivity [5] | Ki [6] | ED15 (Cavia porcellus [7]) | ED50 (Cavia porcellus [8]) | Ki (Adenosine receptor A1 [9]) | EC15 (Cavia porcellus [10]) | Selectivity [11]
C=CCn1cnc2c1c(=O)n(C)c(=O)n2CCC | 22.4 µM | 11.2 µM | 15.4 µM |  |  |  |  |  |  |  | 
C=CCn1c(=O)c2[nH]cnc2n(CCC)c1=O | 5.4 µM | 1.6 µM | 1.7 µM | 27.3 µM | 3.4 | 11.8 µM |  |  |  |  | 
CCCn1c(=O)n(C)c(=O)c2c1ncn2CC(N)=O | > 100 µM | > 100 µM | > 200 µM | 119 µM | 1 | > 200 µM |  |  |  |  | 
CCCn1c(=O)n(CC#N)c(=O)c2[nH]cnc21 | 1.7 µM | 4.2 µM | 2.1 µM |  |  |  |  |  |  |  | 
CCCCn1c(=O)c2c(ncn2CC(C)=O)n(CCCC)c1=O [DENBUFYLLINE] |  | 0.01 µM |  |  |  |  | 90 mg/kg | 5.9 mg/kg | 16.5 µM | 6 µM | 
CCCn1c(=O)c2nc[nH]c2n(CCC)c1=O | 20 µM |  | 0.21 µM |  |  |  | 25.5 mg/kg | 4.69 mg/kg |  |  | 
C=CCCn1cnc2c1c(=O)n(C)c(=O)n2CCC | 30.6 µM | 16.8 µM | 6 µM | 29.9 µM | 1.8 | 5.6 µM |  |  |  |  | 
CCCn1c(=O)n(CCCCC(C)=O)c(=O)c2[nH]cnc21 | 3.6 µM | 0.06 µM | 23.1 µM | 16.4 µM | 62 |  | 13.5 mg/kg | 2.55 mg/kg |  |  | 5.3
CCCn1c(=O)n(CCC(N)=O)c(=O)c2[nH]cnc21 | 31.2 µM | 13.1 µM | 31.5 µM | 56.3 µM | 2.4 | > 200 µM |  |  |  |  | 
CCCn1c(=O)n(CCCO)c(=O)c2[nH]cnc21 | 26.4 µM | 5.1 µM | 12 µM | 12.6 µM | 5.2 | 68.7 µM |  |  |  |  | 
CCCn1c(=O)n(C)c(=O)c2[nH]cnc21 | 3.3 µM | 1.6 µM |  |  | 2.1 | 8 µM | 5.7 mg/kg | 4.44 mg/kg |  |  | 1.3
CCCn1c(=O)n(C)c(=O)c2c1ncn2CCCN(C)C | > 100 µM | > 100 µM | > 200 µM | > 200 µM | 1 | > 200 µM |  |  |  |  | 
CCCn1c(=O)n(C)c(=O)c2c1ncn2CCOCC | > 100 µM | 4.6 µM | 24.3 µM | 136 µM | 21.7 | 22.9 µM | 25.2 mg/kg | 12.1 mg/kg |  |  | 2.1
CCCn1c(=O)n(CCN(C)C)c(=O)c2[nH]cnc21 | > 100 µM | 2.7 µM | 4.3 µM | 9 µM | 37 | > 200 µM | > 100 mg/kg | 5.65 mg/kg |  |  | > 17.7
CCCn1c(=O)n(C)c(=O)c2c1ncn2CCN(C)C | > 100 µM | > 100 µM | > 200 µM | 53 µM | 1 | > 200 µM |  |  |  |  | 
CCCn1c(=O)n(CC(=O)O)c(=O)c2[nH]cnc21 | > 100 µM | 41 µM | > 200 µM | > 200 µM | 2.4 | > 200 µM |  |  |  |  | 
CCCn1c(=O)n(C)c(=O)c2c1ncn2CCC(N)=O | > 100 µM | > 100 µM | > 200 µM |  |  |  |  |  |  |  | 
CCCn1c(=O)n(CCCOC)c(=O)c2[nH]cnc21 | 31.3 µM | 2.9 µM | 12.4 µM | 48.7 µM | 10.8 | 15.7 µM | 10.7 mg/kg | 0.72 mg/kg |  |  | 14.9
CCCn1c(=O)n(CCO)c(=O)c2[nH]cnc21 | 2 µM | 0.51 µM | 50 µM | 14.1 µM | 3.9 | > 200 µM |  |  |  |  | 
CCCn1c(=O)n(C)c(=O)c2c1ncn2CCOC | > 100 µM | 36.1 µM | 12.4 µM | 72.7 µM | 2.8 | 58.7 µM |  |  |  |  | 
CCCn1c(=O)n(CCC(=O)O)c(=O)c2[nH]cnc21 | > 100 µM | 21.2 µM | > 200 µM | 60 µM | 4.7 | > 200 µM |  |  |  |  | 
